Measured values: ChEMBL document CHEMBL1833814 (Bioorg Med Chem Lett, 2011)
Converted amounts (≈) assume the structure as drawn. Values belong to the compound of their own block, whether it stands above or below them.

What was measured:
[1] = biological target: Fatty acid synthase (Homo sapiens, UniProt P49327); experiment: Inhibition of human FAS assessed as synthesis of long chain fatty acids from malonyl CoA after 60 mins by fluorescence assay
Procedure, shortened: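 FAS enzyme prepared from HeLa cells, in enzyme buffer (20 mM K phosphate, 1 mM EDTA, 1 mM DTT, 5% glycerol, pH 7.4). It was preincubated 60 min at 37 °C with compound (0.1% DMSO), 326 µM NADPH and 60 µM acetyl CoA in 100 mM K phosphate, 1 mM EDTA, 1 mM DTT, pH 7.0. The reaction was started with 200 µM malonyl CoA. NADPH consumption was read at 340 nm over 10 min, and the slope (Vmax) was taken.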

[2] = biological target: Pyroglutamylated RF-amide peptide receptor (Homo sapiens) (UniProt Q96P65); experiment: Binding affinity to human GPR103 receptor at 10 uM by radioligand binding assay
[3] = biological target: Muscarinic acetylcholine receptor M3 (Homo sapiens) (UniProt P20309); experiment: Binding affinity to human muscarinic M3 receptor at 10 uM by radioligand binding assay
[4] = biological target: Mu-type opioid receptor (Homo sapiens) (UniProt P35372); experiment: Binding affinity to human MOP receptor at 10 uM by radioligand binding assay
Mu-type opioid receptor (Homo sapiens), sequence (P35372 whole entry): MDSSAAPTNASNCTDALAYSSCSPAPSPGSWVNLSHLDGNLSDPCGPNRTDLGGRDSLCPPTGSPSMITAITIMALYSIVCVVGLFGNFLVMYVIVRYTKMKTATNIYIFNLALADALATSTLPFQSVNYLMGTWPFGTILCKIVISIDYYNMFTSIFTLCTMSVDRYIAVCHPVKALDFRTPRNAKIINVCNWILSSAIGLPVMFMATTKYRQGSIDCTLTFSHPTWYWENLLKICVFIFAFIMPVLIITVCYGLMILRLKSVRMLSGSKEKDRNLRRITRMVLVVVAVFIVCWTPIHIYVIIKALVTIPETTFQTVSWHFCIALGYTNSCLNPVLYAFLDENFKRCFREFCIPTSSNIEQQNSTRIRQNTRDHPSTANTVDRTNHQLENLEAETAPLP

[5] = Aqueous solubility of compound at pH 7.4; assay type: physicochemical; conditions: buffer
[6] = biological target: Sigma non-opioid intracellular receptor 1 (Homo sapiens) (UniProt Q99720); experiment: Binding affinity to human sigma 1 receptor at 10 uM by radioligand binding assay
[7] = biological target: D(2) dopamine receptor (Homo sapiens) (UniProt P14416); experiment: Binding affinity to human dopamine D2short receptor at 10 uM by radioligand binding assay
[8] = biological target: Alpha-1B adrenergic receptor (Rattus norvegicus) (UniProt P15823); experiment: Binding affinity to rat adrenergic Alpha-1B receptor at 10 uM by radioligand binding assay
Alpha-1B adrenergic receptor (Rattus norvegicus), sequence (P15823 whole entry): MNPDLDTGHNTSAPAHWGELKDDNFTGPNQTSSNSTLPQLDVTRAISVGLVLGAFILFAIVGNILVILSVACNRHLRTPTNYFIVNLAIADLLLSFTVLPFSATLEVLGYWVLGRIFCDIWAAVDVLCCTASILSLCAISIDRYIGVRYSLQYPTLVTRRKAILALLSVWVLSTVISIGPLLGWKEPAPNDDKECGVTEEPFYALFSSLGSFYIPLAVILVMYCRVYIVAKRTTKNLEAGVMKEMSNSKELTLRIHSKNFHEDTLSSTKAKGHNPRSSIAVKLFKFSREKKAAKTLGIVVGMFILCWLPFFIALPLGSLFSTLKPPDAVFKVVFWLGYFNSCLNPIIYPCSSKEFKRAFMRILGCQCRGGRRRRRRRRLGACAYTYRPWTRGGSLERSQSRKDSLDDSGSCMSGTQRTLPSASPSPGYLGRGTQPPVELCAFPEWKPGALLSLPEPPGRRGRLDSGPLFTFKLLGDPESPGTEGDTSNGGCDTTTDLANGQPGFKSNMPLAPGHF

[9] = organism: Rattus norvegicus; experiment: Binding affinity to rat agonist site of GABA-A receptor at 10 uM by radioligand binding assay
[10] = organism: Rattus norvegicus; experiment: Liver blood flow rat; assay type: ADME, organism-based
[11] = biological target: Adenosine receptor A2a (Homo sapiens) (UniProt P29274); experiment: Binding affinity to human adenosine A2A receptor at 10 uM by radioligand binding assay
[12] = Clearance in iv dosed Han/Wistar rat; assay type: ADME, organism-based; conditions: in vivo
Procedure, shortened: (§1)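 Male Han/Wistar rats were dosed intravenously.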

[13] = organism: Rattus norvegicus; experiment: Binding affinity to rat ATP-sensitive potassium channel at 10 uM by radioligand binding assay
[14] = AUC (0 to infinity) in Han/Wistar rat at 4 mg/kg, po; assay type: ADME, organism-based; design: time infinity, dose 4 mg/kg, route oral; conditions: plasma
Procedure, shortened: (§2)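 Male Han/Wistar rats were dosed orally. Compound levels were measured in plasma, and in brain and CSF at 2 h.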

[15] = biological target: Alpha-2A adrenergic receptor (Homo sapiens) (UniProt P08913); experiment: Binding affinity to human adrenergic alpha2A receptor at 10 uM by radioligand binding assay
Alpha-2A adrenergic receptor (Homo sapiens), sequence (P08913 whole entry): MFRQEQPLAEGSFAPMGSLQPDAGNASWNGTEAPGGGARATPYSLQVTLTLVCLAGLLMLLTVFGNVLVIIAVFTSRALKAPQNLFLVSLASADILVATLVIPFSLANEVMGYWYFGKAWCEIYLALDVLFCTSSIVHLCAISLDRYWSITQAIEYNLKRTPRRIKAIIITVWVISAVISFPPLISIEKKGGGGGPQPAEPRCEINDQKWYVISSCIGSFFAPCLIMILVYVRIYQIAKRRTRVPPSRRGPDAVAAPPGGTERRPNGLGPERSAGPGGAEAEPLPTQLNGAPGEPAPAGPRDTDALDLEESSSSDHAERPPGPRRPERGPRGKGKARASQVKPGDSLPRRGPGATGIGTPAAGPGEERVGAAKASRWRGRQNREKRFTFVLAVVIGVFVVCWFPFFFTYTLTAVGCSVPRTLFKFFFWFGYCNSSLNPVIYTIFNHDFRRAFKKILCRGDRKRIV

[16] = biological target: Cytochrome P450 1A2 (Homo sapiens, UniProt P05177); experiment: Inhibition of human CYP1A2; assay type: ADME
[17] = biological target: Muscarinic acetylcholine receptor M2 (Homo sapiens) (UniProt P08172); experiment: Binding affinity to human muscarinic M2 receptor at 10 uM by radioligand binding assay
[18] = biological target: Cytochrome P450 2D6 (Homo sapiens, UniProt P10635); experiment: Inhibition of human CYP2D6; assay type: ADME
[19] = biological target: Acetylcholine receptor subunit alpha (Homo sapiens) (UniProt P02708); experiment: Binding affinity to human bungrotoxin binding site of nicotinic acetylcholine receptor alpha1 at 10 uM by radioligand binding assay
[20] = Volume of distribution at steady state in iv dosed Han/Wistar rat; assay type: ADME, organism-based; conditions: in vivo, read-out: Vdss; procedure, shortened: as §1
[21] = organism: Rattus norvegicus; experiment: Binding affinity to rat central imidazoline I2 receptor at 10 uM by radioligand binding assay
[22] = Cmax in Han/Wistar rat at 4 mg/kg, po; assay type: ADME, organism-based; design: dose 4 mg/kg, route oral; conditions: in vivo; procedure, shortened: as §2
[23] = Tmax in Han/Wistar rat at 4 mg/kg, po; assay type: ADME, organism-based; design: dose 4 mg/kg, route oral; conditions: in vivo; procedure, shortened: as §2
[24] = biological target: Sodium-dependent noradrenaline transporter (Homo sapiens) (UniProt P23975); experiment: Binding affinity to human NET at 10 uM by radioligand binding assay
Sodium-dependent noradrenaline transporter (Homo sapiens), sequence (P23975 whole entry): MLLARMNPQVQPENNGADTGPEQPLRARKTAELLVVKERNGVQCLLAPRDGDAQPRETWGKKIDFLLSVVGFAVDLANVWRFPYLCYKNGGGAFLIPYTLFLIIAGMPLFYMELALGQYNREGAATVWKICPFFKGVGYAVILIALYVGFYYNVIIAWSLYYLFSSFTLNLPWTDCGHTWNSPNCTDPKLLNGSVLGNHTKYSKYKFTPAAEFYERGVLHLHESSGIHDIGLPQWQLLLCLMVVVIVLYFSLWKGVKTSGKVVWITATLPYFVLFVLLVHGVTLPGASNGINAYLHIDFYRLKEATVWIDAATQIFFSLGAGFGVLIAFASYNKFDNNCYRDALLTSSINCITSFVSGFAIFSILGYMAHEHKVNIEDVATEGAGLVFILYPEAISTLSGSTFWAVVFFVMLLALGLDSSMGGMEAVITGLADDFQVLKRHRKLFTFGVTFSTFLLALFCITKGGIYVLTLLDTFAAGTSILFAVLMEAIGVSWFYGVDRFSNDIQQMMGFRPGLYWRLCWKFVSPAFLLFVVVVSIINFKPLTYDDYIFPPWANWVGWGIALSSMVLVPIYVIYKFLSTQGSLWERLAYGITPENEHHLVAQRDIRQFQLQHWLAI

[25] = biological target: Fatty acid synthase (Mus musculus, UniProt P19096); experiment: Inhibition of FAS in mouse N42 cells assessed as [14C]-acetate incorporation after 4 hrs by scintillation counting; assay type: cell-based
Procedure, shortened: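 Immortalized clonal neuronal mouse hypothalamic N-42 cells were exposed to compound for 60 min at 37 °C, then to 14C-acetate (10^6 dpm) for 4 h at 37 °C. Lipids were extracted with chloroform/methanol and the lower phase was evaporated. Incorporated radioactivity was measured by scintillation counting.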

[26] = organism: Rattus norvegicus; experiment: Binding affinity to rat sigma 2 receptor at 10 uM by radioligand binding assay
[27] = biological target: Cytochrome P450 3A4 (Homo sapiens, UniProt P08684); experiment: Inhibition of human CYP3A4; assay type: ADME
[28] = biological target: D(1A) dopamine receptor (Homo sapiens) (UniProt P21728); experiment: Binding affinity to human dopamine D1 receptor at 10 uM by radioligand binding assay
[29] = organism: Rattus norvegicus; experiment: Binding affinity to rat sodium channel site 2 at 10 uM by radioligand binding assay
[30] = Drug level in Han/Wistar rat brain at 4 mg/kg, po after 2 hrs; assay type: ADME, organism-based; design: dose 4 mg/kg, route oral; conditions: read-out: Drug uptake; procedure, shortened: as §2
[31] = Permeability across human Caco2 cells; assay type: ADME, cell-based; conditions: Caco-2, read-out: permeability
[32] = organism: Rattus norvegicus; experiment: Binding affinity to rat dihydropyridine binding site of calcium channel L-type at 10 uM by radioligand binding assay
[33] = biological target: Cytochrome P450 2C19 (Homo sapiens, UniProt P33261); experiment: Inhibition of human CYP2C19; assay type: ADME
Cytochrome P450 2C19, sequence (P33261 whole entry): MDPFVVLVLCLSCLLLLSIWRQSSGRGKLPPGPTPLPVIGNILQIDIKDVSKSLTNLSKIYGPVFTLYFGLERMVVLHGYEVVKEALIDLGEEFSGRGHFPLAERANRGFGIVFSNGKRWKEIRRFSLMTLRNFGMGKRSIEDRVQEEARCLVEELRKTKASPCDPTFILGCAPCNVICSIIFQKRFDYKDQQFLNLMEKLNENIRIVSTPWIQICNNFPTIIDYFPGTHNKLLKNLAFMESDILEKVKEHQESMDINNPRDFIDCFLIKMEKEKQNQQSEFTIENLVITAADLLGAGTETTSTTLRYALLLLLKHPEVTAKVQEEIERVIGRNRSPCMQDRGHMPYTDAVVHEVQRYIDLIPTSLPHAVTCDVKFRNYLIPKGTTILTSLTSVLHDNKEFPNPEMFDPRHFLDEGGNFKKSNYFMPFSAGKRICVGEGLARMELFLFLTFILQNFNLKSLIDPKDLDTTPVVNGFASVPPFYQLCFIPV

[34] = biological target: Alpha-1A adrenergic receptor (Rattus norvegicus) (UniProt P43140); experiment: Binding affinity to rat adrenergic alpha1A receptor at 10 uM by radioligand binding assay
[35] = biological target: Beta-1 adrenergic receptor (Homo sapiens) (UniProt P08588); experiment: Binding affinity to human beta1 adrenergic receptor at 10 uM by radioligand binding assay
[36] = system: U937 (Homo sapiens); experiment: Cytotoxicity against human U937 cells up to 30 uM by LDH release assay
[37] = biological target: Adenosine receptor A1 (Homo sapiens) (UniProt P30542); experiment: Binding affinity to human adenosine A1 receptor at 10 uM by radioligand binding assay
[38] = system: Liver microsomes; experiment: Metabolic stability in human liver microsomes; assay type: ADME, Microsome
[39] = biological target: Prostaglandin E2 receptor EP4 subtype (Homo sapiens) (UniProt P35408); experiment: Binding affinity to human EP4 receptor at 10 uM by radioligand binding assay
[40] = Plasma protein binding in rat; assay type: ADME, cell-free; conditions: read-out: PPB (converted)
[41] = organism: Rattus norvegicus; experiment: Binding affinity to rat GABA-A receptor at 10 uM by radioligand binding assay
[42] = system: Liver microsomes; experiment: Metabolic stability in rat liver microsomes; assay type: ADME, Microsome
[43] = biological target: Cytochrome P450 2C9 (Homo sapiens, UniProt P11712); experiment: Inhibition of human CYP2C9; assay type: ADME
[44] = Oral bioavailability in Han/Wistar rat at 4 mg/kg; assay type: ADME, organism-based; conditions: in vivo; procedure, shortened: as §2
[45] = biological target: hERG (KCNH2) (Homo sapiens, UniProt Q12809); experiment: Binding affinity to human ERG at 10 uM by radioligand binding assay
[46] = organism: Rattus norvegicus; experiment: Binding affinity to rat rolipram binding site at 10 uM by radioligand binding assay
[47] = Drug level in Han/Wistar rat cerebrospinal fluid at 4 mg/kg, po after 2 hrs; assay type: ADME, organism-based; design: dose 4 mg/kg, route oral; conditions: read-out: Drug uptake; procedure, shortened: as §2
[48] = biological target: Beta-2 adrenergic receptor (Homo sapiens) (UniProt P07550); experiment: Binding affinity to human adrenergic beta2 receptor at 10 uM by radioligand binding assay
[49] = Half life in Han/Wistar rat at 4 mg/kg, po; assay type: ADME, organism-based; design: dose 4 mg/kg, route oral; conditions: in vivo; procedure, shortened: as §2
[50] = biological target: Histamine H1 receptor (Homo sapiens) (UniProt P35367); experiment: Binding affinity to human histamine H1 receptor at 10 uM by radioligand binding assay
[51] = organism: Mus musculus; experiment: Binding affinity to mouse phorbol ester receptor at 10 uM by radioligand binding assay
[52] = organism: Homo sapiens; experiment: Liver blood flow human; assay type: ADME, organism-based
[53] = biological target: Glutamate NMDA receptor (Rattus norvegicus) (UniProt P35439+Q00959+Q00960+Q00961+Q62645+Q8VHN2+Q9R1M7); experiment: Binding affinity to rat NMDA receptor at 10 uM by radioligand binding assay; assay type: protein-complex assay

Fatty acid synthase (Homo sapiens, UniProt P49327), sequence (P49327 whole entry): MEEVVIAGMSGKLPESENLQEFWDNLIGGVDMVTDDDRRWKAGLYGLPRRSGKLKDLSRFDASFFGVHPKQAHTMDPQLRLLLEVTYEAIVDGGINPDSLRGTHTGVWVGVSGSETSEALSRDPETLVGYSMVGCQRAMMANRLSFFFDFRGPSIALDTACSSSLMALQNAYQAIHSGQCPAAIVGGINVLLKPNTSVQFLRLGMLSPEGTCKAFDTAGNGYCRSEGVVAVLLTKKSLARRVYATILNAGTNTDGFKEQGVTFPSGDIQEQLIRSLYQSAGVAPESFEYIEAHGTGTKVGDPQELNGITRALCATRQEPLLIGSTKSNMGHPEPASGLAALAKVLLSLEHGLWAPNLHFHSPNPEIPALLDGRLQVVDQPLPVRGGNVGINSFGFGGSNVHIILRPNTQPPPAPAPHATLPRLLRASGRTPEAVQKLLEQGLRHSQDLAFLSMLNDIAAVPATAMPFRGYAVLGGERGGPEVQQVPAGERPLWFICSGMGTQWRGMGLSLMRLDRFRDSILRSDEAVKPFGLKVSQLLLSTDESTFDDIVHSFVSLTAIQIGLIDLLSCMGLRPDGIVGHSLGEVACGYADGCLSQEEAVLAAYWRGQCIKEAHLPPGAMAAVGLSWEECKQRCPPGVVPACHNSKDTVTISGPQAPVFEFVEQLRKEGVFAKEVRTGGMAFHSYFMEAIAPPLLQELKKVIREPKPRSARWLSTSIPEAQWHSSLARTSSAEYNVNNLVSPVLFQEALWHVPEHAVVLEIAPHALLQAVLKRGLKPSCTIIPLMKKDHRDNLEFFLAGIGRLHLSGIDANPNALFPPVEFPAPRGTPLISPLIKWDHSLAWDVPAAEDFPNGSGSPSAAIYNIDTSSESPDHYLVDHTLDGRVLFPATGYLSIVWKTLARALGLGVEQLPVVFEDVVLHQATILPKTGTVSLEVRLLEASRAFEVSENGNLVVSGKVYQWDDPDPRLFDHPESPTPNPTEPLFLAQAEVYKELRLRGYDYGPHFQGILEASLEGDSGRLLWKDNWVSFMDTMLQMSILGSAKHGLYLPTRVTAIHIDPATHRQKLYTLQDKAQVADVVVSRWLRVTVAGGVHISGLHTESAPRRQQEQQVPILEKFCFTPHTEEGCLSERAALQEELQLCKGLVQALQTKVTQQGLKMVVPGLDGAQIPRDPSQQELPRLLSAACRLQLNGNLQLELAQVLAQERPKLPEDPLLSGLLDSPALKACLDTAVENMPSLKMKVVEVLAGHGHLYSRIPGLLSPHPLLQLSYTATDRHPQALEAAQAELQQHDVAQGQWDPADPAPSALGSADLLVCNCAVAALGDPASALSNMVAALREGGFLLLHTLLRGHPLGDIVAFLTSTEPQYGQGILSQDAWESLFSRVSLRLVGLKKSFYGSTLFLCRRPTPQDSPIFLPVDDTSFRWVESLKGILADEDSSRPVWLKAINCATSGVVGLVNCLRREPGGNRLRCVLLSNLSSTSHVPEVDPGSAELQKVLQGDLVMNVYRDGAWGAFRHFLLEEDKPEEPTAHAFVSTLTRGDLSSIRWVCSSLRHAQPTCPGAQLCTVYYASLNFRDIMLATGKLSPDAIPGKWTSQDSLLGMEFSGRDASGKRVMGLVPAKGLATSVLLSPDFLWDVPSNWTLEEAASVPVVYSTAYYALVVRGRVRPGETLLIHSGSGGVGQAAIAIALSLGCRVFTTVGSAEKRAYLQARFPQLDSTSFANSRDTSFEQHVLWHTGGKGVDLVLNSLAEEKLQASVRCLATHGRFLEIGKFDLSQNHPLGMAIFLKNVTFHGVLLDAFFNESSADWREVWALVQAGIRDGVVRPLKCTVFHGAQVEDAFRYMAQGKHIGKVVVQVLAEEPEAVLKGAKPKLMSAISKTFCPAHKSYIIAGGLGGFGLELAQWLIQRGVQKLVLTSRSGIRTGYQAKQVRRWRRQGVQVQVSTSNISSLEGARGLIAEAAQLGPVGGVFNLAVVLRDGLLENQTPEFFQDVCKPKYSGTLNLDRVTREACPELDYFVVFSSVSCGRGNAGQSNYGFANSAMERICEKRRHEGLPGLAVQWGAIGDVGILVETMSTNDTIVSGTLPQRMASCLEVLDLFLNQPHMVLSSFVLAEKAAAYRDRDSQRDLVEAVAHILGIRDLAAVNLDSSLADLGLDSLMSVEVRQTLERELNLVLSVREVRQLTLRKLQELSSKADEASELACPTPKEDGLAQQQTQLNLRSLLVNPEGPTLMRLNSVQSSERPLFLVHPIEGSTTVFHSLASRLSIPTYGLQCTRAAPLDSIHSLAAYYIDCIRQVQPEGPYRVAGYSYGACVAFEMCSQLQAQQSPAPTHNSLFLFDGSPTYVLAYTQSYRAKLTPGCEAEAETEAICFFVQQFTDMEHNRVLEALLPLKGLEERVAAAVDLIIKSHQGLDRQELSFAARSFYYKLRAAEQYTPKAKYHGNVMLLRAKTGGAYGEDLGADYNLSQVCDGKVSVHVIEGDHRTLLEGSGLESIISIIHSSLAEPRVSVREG

IC50 [1]: 910 nM
SMILES: COCC(=O)N[C@H]1CC[C@@H](C(=O)N(C)c2ccc(-c3nc4ccccc4o3)cc2)C1

IC50 [1]: 280 nM
SMILES: CN(C)C(=O)N[C@H]1CC[C@@H](C(=O)N(C)c2ccc(-c3nc4ccccc4o3)cc2)C1

IC50 [1]: 480 nM
SMILES: CC(=O)N[C@H]1CC[C@@H](C(=O)N(C)c2ccc(-c3ccccc3)cc2)C1

IC50 [1]: 300 nM
SMILES: CCC(=O)N[C@H]1CC[C@@H](C(=O)N(C)c2ccc(-c3ccccc3)cc2)C1

IC50 [1]: 270 nM
SMILES: CN(C(=O)[C@@H]1CC[C@H](NC(=O)C(F)F)C1)c1ccc(-c2nc3ccccc3o2)cc1

IC50 [1]: 310 nM
SMILES: CCC(=O)N[C@H]1CC[C@@H](C(=O)N(C)c2ccc(-c3nc4ccccc4n3C)cc2)C1

IC50 [1]: 580 nM
SMILES: CN(C)CCCCCC(=O)N[C@H]1CC[C@@H](C(=O)N(C)c2ccc(-c3nc4ccccc4o3)cc2)C1

IC50 [1]: 700 nM
SMILES: CN(C)CCCCCC(=O)N[C@H]1CC[C@@H](C(=O)N(C)c2ccc(-c3nc4ccccc4[nH]3)cc2)C1

SMILES: C/C=C/C/C=C/CCC(=O)[C@H]1O[C@H]1C(N)=O [CERULENIN]
IC50 [1]: 5800 nM

IC50 [1]: 1500 nM
SMILES: CCNC(=O)N[C@H]1CC[C@@H](C(=O)N(C)c2ccc(-c3ccccc3)cc2)C1

SMILES: CCC(=O)N[C@H]1CC[C@@H](C(=O)N(C)c2ccc(-c3nc4ccccc4o3)cc2)C1 [BI 99179]
inhibition [2]: -1%
inhibition [3]: -6%
inhibition [4]: 0%
solubility [5]: 5 µg/mL (≈ 12.8 µM)
inhibition [6]: -2%
inhibition [7]: 5%
inhibition [8]: 4%
inhibition [9]: 4%
QH [10]: < 27%
inhibition [11]: 10%
clearance [12]: 8.2 mL/min/kg
inhibition [13]: 12%
AUC(0-inf) [14]: 9.35 µM·h
inhibition [15]: 2%
IC50 [16]: > 10000 nM
inhibition [17]: 10%
IC50 [18]: > 10000 nM
inhibition [19]: 9%
Vd [20]: 1.6 L/kg
inhibition [21]: 19%
Cmax [22]: 2110 nM
Tmax [23]: 0.5 h
inhibition [24]: 9%
IC50 [25]: 600 nM
inhibition [26]: 13%
IC50 [27]: > 10000 nM
inhibition [28]: 7%
inhibition [29]: 1%
concentration at 2 h [30]: 1300 nM
Papp [31]: 94 ×10⁻⁶ cm/s
inhibition [32]: 7%
IC50 [33]: > 10000 nM
inhibition [34]: 17%
inhibition [35]: 4%
Activity [36]: Non-toxic
inhibition [37]: -7%
Stability [38]: Stable
inhibition [39]: 9%
fraction unbound [40]: 0.024
inhibition [41]: 8%
Stability [42]: Stable
IC50 [43]: > 10000 nM
bioavailability [44]: 46%
inhibition at 10 µM [45]: -5%
inhibition [46]: 17%
concentration at 2 h [47]: 50 nM
inhibition [48]: 0%
half-life [49]: 3 h
IC50 [1]: 79 nM
inhibition [50]: 13%
inhibition [51]: 6%
QH [52]: < 26%
inhibition [53]: -1%

IC50 [1]: 1400 nM
SMILES: CCNC(=O)N[C@H]1CC[C@@H](C(=O)N(C)c2ccc(-c3nc4ccccc4n3C)cc2)C1
